Blank lines part the entries; values can stand above or below the compound they belong to.
Columns and labels:
[1] = Drug metabolism in dog primary hepatocytes assessed as ((4R,5R,7R,8R)-5-(2,4-dioxo-3,4-dihydropyrimidin-1(2H)-yl)-8-hydroxy-1,6-dioxaspiro[3.4]octan-7-yl)methyl dihydrogen phosphate formation at 2 to 62.5 uM after 4 hrs using radiolabeled compound by LC-MS/MS analysis; format: ADME, cell-based, Canis lupus familiaris, Hepatocyte
Outline: (§1)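 Study A: primary cultured hepatocytes (mouse, rat, dog, human) incubated with 2 or 62.5 µM 5'-[3H]-labelled prodrug for 4 and 24 h. Cell lysates were analysed for triphosphate. Supernatants were protein-precipitated and profiled by HPLC with radioactivity detection. Cyclic monophosphate was also assessed by LC/MS/MS.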

Hepatocyte [2] = test: Prodrug conversion in rat primary hepatocytes assessed as 2'-deoxy-2'-spirooxetane uridine triphosphate level per million cells at 2 uM after 4 hrs using radiolabelled compound by LC-MS/MS analysis; format: ADME, cell-based
Outline: (§2)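 Study A: fresh primary hepatocyte cultures from mouse, rat, dog and human incubated with tritiated prodrug at 2 or 62.5 µM for 4 or 24 h. Triphosphate in cell lysates reported as pmol/million hepatocytes. Duplicate or single measurements.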

Hepatocyte [3] = test: Prodrug conversion in human primary hepatocytes assessed as 2'-deoxy-2'-spirooxetane uridine triphosphate level per million cells at 2 uM after 24 hrs using radiolabelled compound by LC-MS/MS analysis; format: ADME, cell-based; outline: as §2
[4] = Prodrug conversion in dog primary hepatocytes assessed as 2'-deoxy-2'-spirooxetane uridine triphosphate level per million cells at 2 uM after 4 hrs using radiolabelled compound by LC-MS/MS analysis; format: ADME, cell-based, Canis lupus familiaris, Hepatocyte; outline: as §2
[5] = Drug metabolism in dog primary hepatocyte supernatant assessed as 1-[(4aR,6R,7R,7aR)-2-hydroxy-2-oxidodihydro-4H-spiro[furo[3,2-d][1,3,2]dioxaphosphinine-7,2'-oxetan]-6-yl]pyrimidine-2,4(1H,3H)-dione formation at 2 to 62.5 uM after 4 to 24 hrs using radiolabelled compound by HPLC analysis; format: ADME, cell-based, Canis lupus familiaris; details: hepatocytes; outline: as §1
Hepatocyte [6] = test: Drug metabolism in rat primary hepatocyte supernatant assessed as 1-[(4aR,6R,7R,7aR)-2-hydroxy-2-oxidodihydro-4H-spiro[furo[3,2-d][1,3,2]dioxaphosphinine-7,2'-oxetan]-6-yl]pyrimidine-2,4(1H,3H)-dione formation at 2 to 62.5 uM after 4 to 24 hrs using radiolabelled compound by HPLC analysis; format: ADME, cell-based; details: hepatocytes
Outline: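 Fresh primary hepatocyte cultures incubated with tritiated prodrug (5'-[3H]) at 2 and 62.5 µM for 4 and 24 h. Supernatants taken after protein precipitation and profiled by HPLC with radioactivity detection. Cell lysates profiled for metabolites by radio-LC. Cyclic monophosphate also measured by LC/MS/MS.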

Hepatocyte [7] = test: Prodrug conversion in mouse primary hepatocytes assessed as 2'-deoxy-2'-spirooxetane uridine triphosphate level per million cells at 2 uM after 4 hrs using radiolabelled compound by LC-MS/MS analysis; format: ADME, cell-based; outline: as §2
Hepatitis C virus [8] = test: Antiviral activity against HCV genotype 1a infected in homozygous cDNA-uPA chimeric SCID mouse bearing humanized hepatocytes assessed as change in HCV RNA level in serum at 100 mg/kg, po bid administered through gavage for 7 days by RT-PCR method; format: functional, Hepacivirus hominis, subtype 1a, Hepatocyte
Outline: (§3)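 Male chimeric SCID cDNA-uPA+/+ mice with human hepatocyte liver (≥70% replacement by blood human albumin) and serum HCV RNA >1.0×10^6 copies/mL the week before dosing. Oral gavage for 7 days in 20% HP-β-CD, 50-200 mg/kg QD or BID. Serum sampled pre-dose on days 1, 2, 3, 5 and 7. Real-time PCR; mean change in log10 copies/mL, day 7 vs day 1 pre-dose.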

[9] = Cmax in dog liver at 50 mg/kg, po; format: ADME, organism-based, Canis lupus familiaris; parameters: dose 50 mg/kg, route oral
Liver [10] = test: Tlast in rat liver assessed as 2'-deoxy-2'-spirooxetane uridine triphosphate at 50 mg/kg, po; format: ADME, organism-based; details: in vivo
Outline: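 Single oral dose of 50 mg/kg formulated in 20% HP-β-cyclodextrin. Prodrug and its triphosphate were measured in plasma and liver (ng/mL or ng/g) over time, and Cmax, tmax, AUC, tlast and t1/2 were derived. For some analytes, data from two independent studies are reported.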

[11] = Cmax in mouse plasma at 50 mg/kg, po; format: ADME, organism-based; parameters: dose 50 mg/kg, route oral
[12] = Cytotoxicity against human HuH7-CMV-Luc cells assessed as reduction in cell proliferation after 3 days by 5-bromo-2'-deoxyuridine incorporation assay; format: cell-based, Huh-7
Outline: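 Huh7 cells at 1,500 cells/well, five serial compound dilutions in triplicate, 3 days of incubation. Proliferation was quantified as BrdU incorporation into DNA by ELISA.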

Hepatocyte [13] = test: Drug metabolism in human hepatocytes assessed as ((4R,5R,7R,8R)-5-(2,4-dioxo-3,4-dihydropyrimidin-1(2H)-yl)-8-hydroxy-1,6-dioxaspiro[3.4]octan-7-yl)methyl dihydrogen phosphate formation in presence of pan-CYP inhibitor 1-ABT by LC-MS/MS analysis; format: ADME, cell-based
Hepatitis C virus [14] = test: Antiviral activity against HCV genotype 1a infected in homozygous cDNA-uPA chimeric SCID mouse bearing humanized hepatocytes assessed as change in HCV RNA level in serum at 200 mg/kg, po qd administered through gavage for 7 days by RT-PCR method; format: functional, Hepacivirus hominis, subtype 1a, Hepatocyte; outline: as §3
Hepatocyte [15] = test: Prodrug conversion in human primary hepatocytes assessed as 2'-deoxy-2'-spirooxetane uridine triphosphate formation measured at 48 to 96 hrs by LC-MS/MS analysis; format: ADME, cell-based
Outline: (§4)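 Hepatocyte primary cultures followed over time for triphosphate formation in cell lysates: rat and mouse up to 24 h, human up to 96 h.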

Hepatitis C virus [16] = test: Antiviral activity against HCV genotype 3a infected in homozygous cDNA-uPA chimeric SCID mouse bearing humanized hepatocytes assessed as reduction in HCV RNA level in serum administered through oral gavage once daily for 7 days by RT-PCR method; format: functional, organism-based; details: Hepacivirus hominis, Hepatocyte; outline: as §3
[17] = Cmax in dog plasma at 50 mg/kg, po; format: ADME, organism-based, Canis lupus familiaris; parameters: dose 50 mg/kg, route oral
Hepatocyte [18] = test: Drug level in human hepatocytes in presence of CYP3A4 inhibitor ketoconazole by LC-MS/MS analysis; format: ADME, cell-based
Hepatocyte [19] = test: Prodrug conversion in human hepatocytes assessed as 2'-deoxy-2'-spirooxetane uridine triphosphate formation in presence of PDE4 inhibitor rolipram by LC-MS/MS analysis; format: ADME, cell-based
Hepatocyte [20] = test: Prodrug conversion in rat cryopreserved hepatocytes assessed as 2'-deoxy-2'-spirooxetane uridine triphosphate level per million cells at 10 uM after 24 hrs by LC-MS/MS analysis; format: ADME, cell-based
Outline: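 Plated cryopreserved hepatocytes (study B) incubated with 10 µM unlabeled prodrug for 2, 8 or 24 h. Triphosphate measured in cell lysates and expressed as pmol/million hepatocytes. Quantification limit 2 ng/10^6 cells.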

Liver [21] = test: AUC (0 to infinity) in rat liver assessed as 2'-deoxy-2'-spirooxetane uridine triphosphate at 50 mg/kg, po; format: ADME, organism-based; parameters: dose 50 mg/kg, time infinity, route oral; details: in vivo
Outline: (§5)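 Oral dose 50 mg/kg, formulated in 20% HP-β-cyclodextrin. Prodrug and triphosphate were measured in plasma and liver (ng/mL or ng/g). Parameters derived were Cmax, tmax, AUC0-last, AUC0-inf and t1/2. Some prodrug data come from two independent studies.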

Hepatocyte [22] = test: Prodrug conversion in mouse primary hepatocytes assessed as 2'-deoxy-2'-spirooxetane uridine triphosphate formation measured at 8 hrs by LC-MS/MS analysis; format: ADME, cell-based; outline: as §4
[23] = Cmax in mouse liver at 50 mg/kg, po; format: ADME, organism-based; parameters: dose 50 mg/kg, route oral
Liver [24] = test: AUC (0 to last) in mouse liver at 50 mg/kg, po; format: ADME, organism-based; details: in vivo; outline: as §5

Drug metabolism [1]: metabolite_detected
Drug metabolism (Hepatocyte [2]): 0.085 pmol
Drug metabolism (Hepatocyte [3]): 0.025 pmol
Drug metabolism [4]: 0.005 pmol
Drug metabolism [5]: metabolite_detected
Drug metabolism (Hepatocyte [6]): metabolite_detected
Drug metabolism (Hepatocyte [7]): 0.063 pmol
SMILES: [3H]C1O[P@](=O)(OC(C)C)O[C@@H]2[C@@H]1O[C@@H](n1ccc(=O)[nH]c1=O)[C@@]21CCO1 (some centres undefined)

SMILES: CC(C)O[P@@]1(=O)OC[C@H]2O[C@@H](n3ccc(=O)[nH]c3=O)[C@@]3(CCO3)[C@@H]2O1
Activity (Hepatitis C virus [8]): -1.17
Cmax [9]: 5030 ng/g
Tlast (Liver [10]): 30 h
Cmax [11]: 851 ng/mL
CC50 at 72 h [12]: > 100 µM
Drug metabolism (Hepatocyte [13]): metabolite_notdetected
Activity (Hepatitis C virus [14]): -0.64
Drug metabolism (Hepatocyte [15]): metabolite_detected
Activity (Hepatitis C virus [16]): Dose-dependent effect
Cmax [17]: 4650 ng/mL
Drug uptake (Hepatocyte [18]): Active
Drug metabolism (Hepatocyte [19]): metabolite_notdetected
Drug metabolism (Hepatocyte [20]): 0.231 pmol
AUC (Liver [21]): 758393 ng·h/g
Drug metabolism (Hepatocyte [22]): metabolite_detected
Cmax [23]: 701 ng/g
AUClast (Liver [24]): 1456 ng·h/g

Source: ChEMBL document CHEMBL3826882, “Discovery of 1-((2R,4aR,6R,7R,7aR)-2-Isopropoxy-2-oxidodihydro-4H,6H-spiro[furo[3,2-d][1,3,2]dioxaphosphinine-7,2'-oxetan]-6-yl)pyrimidine-2,4(1H,3H)-dione (JNJ-54257099), a 3'-5'-Cyclic Phosphate Ester Prodrug of 2'-Deoxy-2'-Spirooxetane Uridine Triphosphate Useful for HCV Inhibition” (J Med Chem, 2016)
